Assay results collected from several papers.
Protocols differ between the studies behind these lines.
Observed: metabolic stability
Species: human

| SMILES | system | conditions | measurement | value |
| --- | --- | --- | --- | --- |
| O=c1ccc2ccc(O)cc2o1 | liver microsomes | – | scaled CLint | 56.4 L/h/kg |
| Nc1ncnc2c1ncn2[C@@H]1O[C@H](CO)C[C@H]1O | liver microsomes | 1 µM | microsomal CLint | 142 µL/min/mg |
| CC[N+]1(C)CCN(c2ccc(C(=O)Nc3cccc(C)n3)cc2)CC1 | liver microsomes | – | microsomal CLint | < 3 µL/min/mg |
| CCn1cnc2c([C@@](O)(CC)c3ccc(C(F)(F)F)nc3)n(C)nc2c1=O | liver microsomes | 0.5 µM, pH 7.4 | microsomal CLint | < 3 µL/min/mg |
| COc1ccc([C@@H]2Sc3ccccc3N(CCN(C)C)C(=O)[C@@H]2OC(C)=O)cc1 | liver microsomes | – | microsomal CLint | 26 µL/min/mg |
| CCC(CC)COC(=O)[C@H](C)N[P@](=O)(OC[C@@H]1C[C@@H](O)[C@H](n2cnc3c(N)nc(F)nc32)O1)Oc1ccccc1 | liver microsomes | 1 µM | microsomal CLint | 1230 µL/min/mg |
| Cc1ccc(Cn2cc(C(=O)NN)c(=O)c3cc(Oc4ccccc4)ccc32)cc1 | liver microsomes | 1 µM | microsomal CLint | < 11.6 µL/min/mg |
| Cn1nc2c(=O)n(C3CC3)cnc2c1[C@](O)(c1cnc(C(F)(F)F)c(Cl)c1)C(F)(F)F | hepatocytes | 0.5 µM, pH 7.4 | hepatocyte CLint | 0.5 µL/min/10⁶ cells |
| C[C@]1(C(=O)[C@H](CC2=CCCC2)NC(=O)[C@@H]2COCCCCCC(=O)N3C[C@H](F)C[C@H]3C(=O)N2)CO1 | liver microsomes | 2 µM, 1 h | scaled CLint | 9 L/h/kg |
| CC[C@@](O)(c1cnc(C(F)(F)F)c(Cl)c1)c1c2ccn(C3CC3)c(=O)c2nn1C | hepatocytes | 0.5 µM, pH 7.4 | hepatocyte CLint | 1.6 µL/min/10⁶ cells |
| O=C(O)Cc1ccccc1Nc1c(Cl)cccc1Cl | liver microsomes | – | scaled CLint | 10.4 L/h/kg |
| CC(C)C[C@H](NC(=O)[C@H](CCc1ccccc1)NC(=O)CN1CCOCC1)C(=O)N[C@@H](Cc1ccccc1)C(=O)N[C@@H](CC(C)C)C(=O)[C@@]1(C)CO1 | liver microsomes | 2 µM, 1 h | scaled CLint | 55.9 L/h/kg |
| CCC(CC)COC(=O)[C@H](C)N[P@@](=O)(OC[C@@H]1C[C@@H](O)[C@H](n2cnc3c(N)ncnc32)O1)Oc1ccccc1 | liver microsomes | 1 µM | microsomal CLint | 2610 µL/min/mg |
| C[C@]1(C(=O)[C@H](Cc2ccccc2)NC(=O)[C@@H]2Cc3ccc(cc3)OCCCCCCCC(=O)N3CCC[C@H]3C(=O)N2)CO1 | liver microsomes | 2 µM, 1 h | scaled CLint | 55.6 L/h/kg |
| Cn1nc2c(=O)n(C3CC3)ncc2c1[C@](O)(c1cnc(C(F)(F)F)c(Cl)c1)C(F)(F)F | hepatocytes | 0.5 µM, pH 7.4 | hepatocyte CLint | < 0.5 µL/min/10⁶ cells |
| O=C1CC[C@H](N2Cc3cc(N4CCN(CC5CCN(c6ccc([C@@H]7c8ccc(O)cc8CC[C@@H]7c7ccccc7)cc6)CC5)CC4)ccc3C2=O)C(=O)N1 | hepatocytes | 1 µM | hepatocyte CLint | 13 µL/min/10⁶ cells |
| C[C@]1(C(=O)[C@H](Cc2ccccc2)NC(=O)[C@@H]2COCCCCCC(=O)N3C[C@H](F)C[C@H]3C(=O)N2)CO1 | liver microsomes | 2 µM, 1 h | scaled CLint | 5.59 L/h/kg |
| Cn1nc2c(=O)n(C3CC3)ncc2c1[C@](N)(c1ccc(C(F)(F)F)c(Cl)c1)C1CC1 | hepatocytes | 0.5 µM, pH 7.4 | hepatocyte CLint | < 0.5 µL/min/10⁶ cells |
| CCN(CCN)c1ccc(Nc2cc(NC3CC3)n3ncc(C#N)c3n2)cc1-n1cnnc1 | liver microsomes | – | scaled CLint | < 0.408 L/h/kg |
